Rows were chosen to be rich in hits. Some 3.1% of all compounds tested hit in one or more screens of this group.
KCNK3 inh: human KCNK3 channel inhibition, primary screen | 0.84% of 340,000 active | B-score at 10 µM | AID 602410 | CHO-KCNK3 thallium flux, FluxOR fluorescence; active compounds read low | O14649;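 active = B-score under library mean minus 4 SD, starting fluorescence ratio at most library mean plus 5 SD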;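 also: more negative B-score means stronger inhibition of thallium flux through KCNK3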
KCNQ1 block: human KCNQ1 channel inhibition; P51787; CHO-K1 KCNQ1, FluxOR thallium flux fluorescence; active compounds read high; B-score at 10 µM; 1.3% of 310,000 active;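 active = compounds whose thallium flux B-score, printed positive for inhibition, exceeds three library SD while starting fluorescence stays within three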;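 also: channel opened by potassium depolarization with thallium stimulus after 20 min compound exposure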
KCNQ1 act: potentiates or activates the human KCNQ1 potassium channel. CHO-K1 KCNQ1, thallium flux FluxOR fluorescence; active compounds read high. B-score at 10 µM. 0.35% of 310,000 active. AID 2648;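 active = fluorescence ratio B-score, a plate-corrected score, at least three library SD, with initial intensity B-score within 5 SD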
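Assay system: CHO-K1 cells stably expressing KCNQ1; Medium: assay buffer with matched DMSO; Also added: K+/Tl+ depolarizing stimulus; Dosing: single dose; Timing: dye 90 min, compound 20 min, room temperature; Measured by: kinetic FluxOR thallium fluorescence, 10-s 1-Hz baseline, 110-s post-stimulus read; Read-out: peak-minus-minimum fluorescence over initial fluorescence, negative-control normalized, B-scored.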
KCNK9 inh: inhibitors of human KCNK9 two-pore domain potassium channel; Q9NPC2; HEK293 KCNK9, FluxOR thallium flux fluorescence; active compounds read low; B-score at 10 µM; 1.2% of 310,000 active; AID 488922;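 active = ratio B-score over 3 SD below the library mean, with starting fluorescence within 5 SD of its mean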;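 also: negative B-score means less thallium flux so channel inhibition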
Target sequence (Q9NPC2 whole entry, looked up, the tested form may be a part): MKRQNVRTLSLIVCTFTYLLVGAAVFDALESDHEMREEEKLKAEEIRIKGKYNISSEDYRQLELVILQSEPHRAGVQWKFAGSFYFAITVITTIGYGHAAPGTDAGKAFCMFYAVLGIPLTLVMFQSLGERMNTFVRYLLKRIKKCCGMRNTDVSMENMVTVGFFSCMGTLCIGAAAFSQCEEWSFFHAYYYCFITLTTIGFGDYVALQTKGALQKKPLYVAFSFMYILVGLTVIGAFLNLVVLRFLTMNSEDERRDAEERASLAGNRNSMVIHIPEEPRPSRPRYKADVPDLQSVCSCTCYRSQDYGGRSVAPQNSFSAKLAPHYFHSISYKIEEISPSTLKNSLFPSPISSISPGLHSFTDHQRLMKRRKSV
hERG rescue: shields human hERG channel from block by proarrhythmic agents | Q12809 | CHO-hERG, FluxOR thallium flux, dofetilide IC70 present | activation (rescue from dofetilide block), less the hit threshold, % at 10 µM | 0.51% of 310,000 active;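 active = activation above the mean of controls blocked by dofetilide plus 5 SD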;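 also: thallium influx through hERG after potassium depolarization seen as dye fluorescence rise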
KCNK9 block conf: confirmation of human KCNK9 potassium channel inhibitors; shares compounds with KCNK9 inh; HEK293 KCNK9 cells, FluxOR thallium flux fluorescence; inhibition, % at 10 µM; 43% of 4,900 active;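 active = thallium signal inhibited by more than 5 SD of the compound-free buffer control wells, on both duplicate plates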
Kir2-1 spec: selectivity of KCNK9 modulators against mouse Kir2.1. Kir2.1 cells, FluxOR thallium flux fluorescence. shares compounds with KCNK9 inh. 4% of 4,900 active. inhibition, % at 10 µM;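 active = thallium signal drop more than 5 SD beyond the mean of the no-compound control wells, seen in both duplicate plates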;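 also: signal is fluorescence rise after thallium addition divided by baseline fluorescence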
KCNK9 uninduced: second check of KCNK9 modulator effects in non-induced HEK293 cells | shares compounds with KCNK9 inh | FluxOR thallium flux | inhibition, % at 10 µM | 40% of 4,900 active | AID 492997;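 active = thallium signal drop beyond 5 SD of the untreated control mean, on both duplicate plates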
Of the large screens only hits and unclear results are named; the others gave an inactive call (follow-up assays come after a bar, where shown); ! = not active in a repeat.

CCOC(=O)COc1c(OC)cc(Cl)cc1C1Nc2ccccc2C(=O)N1c1ccc(F)cc1 (stereo unspecified)	KCNK9 inh -12 | KCNK9 block conf 64% | Kir2-1 spec inactive | KCNK9 uninduced 41%
O=C(N/N=C/c1cc2c3c(c1O)CCCN3CCC2)c1ccccc1O	KCNK3 inh -10, KCNQ1 block 12, KCNK9 inh -10 | KCNK9 block conf 49% | Kir2-1 spec inactive | KCNK9 uninduced 55%
CCOC(=O)C1=C(O)/C(=C/c2cc(OC)c(O)c(OC)c2)SC1=Nc1ccc(OC)cc1	KCNK9 inh -9.9 | KCNK9 block conf inactive | Kir2-1 spec inactive | KCNK9 uninduced inactive
CCc1ccc(-c2nn(-c3ccccc3)cc2C2SCC(=O)N2Cc2ccco2)cc1 (stereo unspecified)	none | KCNK9 block conf inactive | Kir2-1 spec inactive | KCNK9 uninduced inactive
Cc1ccc(C)c(N2CCN(S(=O)(=O)c3c(C)noc3C)CC2)c1	none | KCNK9 block conf inactive | Kir2-1 spec inactive | KCNK9 uninduced 28%
O=C(O)c1cccc2c1/C(=N/Nc1ccc([N+](=O)[O-])cc1[N+](=O)[O-])c1ccccc1-2	none
Cc1cc(C)c(S(=O)(=O)c2ccc(C(C)(C)C)cc2)c(Cl)n1	none | KCNK9 block conf inactive | Kir2-1 spec inactive | KCNK9 uninduced inactive
COc1ccc2cc1Oc1ccc(cc1)C[C@H]1c3c(cc(OC)c4c3Oc3c(ccc5c3[C@H](C2)N(C)CC5)O4)CCN1C	none (no result: KCNQ1 block, KCNQ1 act, KCNK9 inh, hERG rescue)
COc1cccc(C(=O)N(Cc2nc(-c3ccc(C)cc3)no2)C(C)C)c1	none
Cc1nnc(SCC(=O)NC(C)(C)C)n1NCc1cccc(Br)c1	none
Cc1cc(Cl)ccc1C(=O)C1CCCN(C(=O)c2cnn(C(C)C)c2)C1 (stereo unspecified)	none | KCNK9 block conf inactive | Kir2-1 spec inactive | KCNK9 uninduced inactive
COc1cccc([C@@H]2Oc3ccc(OC)cc3C(=O)[C@H]2OC(=O)N[C@H](C)C2CCCCC2)c1	KCNK9 inh -8.7 (no result: KCNK3 inh) | KCNK9 block conf 49% | Kir2-1 spec inactive | KCNK9 uninduced 42%
CCCCOc1ccccc1NC(=O)c1ccco1	none
CC1(NC(=O)Cc2ccc(Cl)c(Cl)c2)CCS(=O)(=O)C1 (stereo unspecified)	none (no result: KCNQ1 block, KCNQ1 act, KCNK9 inh, hERG rescue)
O=c1c2ccccc2nc(-c2ccc(Cl)cc2Cl)n1O	none
COc1ccc(/C=C2\SC(=O)N(CC(=O)Nc3ccccc3O)C2=O)cc1OC	none
COc1ccc(S(=O)(=O)N2CCN(C3Cc4ccccc4C3)CC2)cc1	none
CCN(CC(=O)Nc1c(F)cccc1F)C(=O)c1ccc(C2SCCS2)cc1	none
O=C(CCCN1C(=O)/C(=C/c2cccc(Br)c2)SC1=S)N1CCOCC1	none | KCNK9 block conf inactive | Kir2-1 spec inactive | KCNK9 uninduced inactive
CC1CCc2c(sc(NS(=O)(=O)c3ccccc3)c2C(=O)OC(C)C)C1 (stereo unspecified)	KCNQ1 act 26 | KCNK9 block conf inactive | Kir2-1 spec inactive | KCNK9 uninduced inactive
Cc1ccc(Cl)cc1NC1=C/C(=N\S(=O)(=O)c2cccs2)c2ccccc2C1=O	KCNK3 inh -10!, KCNK9 inh -8.3 | KCNK9 block conf 26% | Kir2-1 spec inactive | KCNK9 uninduced inactive
CCc1ccc(NC(=O)c2ccc(C3SCC(=O)N3CCc3ccccc3)cc2)cc1 (stereo unspecified)	none | KCNK9 block conf inactive | Kir2-1 spec inactive | KCNK9 uninduced inactive
O=C(CN(CC1CCCO1)C(=O)CNS(=O)(=O)c1ccc(F)cc1)NCc1ccc(F)cc1 (stereo unspecified)	none
CCOC(=O)Cn1c(=NC(=O)CSC(C)=O)sc2cc(F)ccc21	KCNK9 inh -8.6 | KCNK9 block conf 63.0% | Kir2-1 spec inactive | KCNK9 uninduced 33.0%
Cc1ccc(NC(=O)COC(=O)CCc2c(C)nc3nc(N)nn3c2C)cc1C	none (no result: KCNQ1 block, KCNQ1 act, KCNK9 inh, hERG rescue)
COC(=O)c1ccccc1C(=O)N1CCCC(C(=O)c2ccc(OC)c(OC)c2)C1 (stereo unspecified)	none
Cc1cccc(NS(=O)(=O)c2ccc(C)c(C(=O)N(C)C)c2)c1	none (no result: KCNQ1 block, KCNQ1 act, KCNK9 inh, hERG rescue)
O=C(c1cc(C(=O)N2CCOCC2)c2nc3ccccc3n2c1)c1cc(Cl)cc(Cl)c1O	none
COc1ccccc1C(=O)NC(CCSC)C(=O)NNC(=O)C(C)Oc1ccccc1F (stereo unspecified)	none (no result: KCNQ1 block, KCNQ1 act, KCNK9 inh, hERG rescue)
Cc1ccc(CN2CCN(/N=C/C=C/c3ccccc3[N+](=O)[O-])CC2)cc1	none | KCNK9 block conf inactive | Kir2-1 spec inactive | KCNK9 uninduced inactive
O=C(COC(=O)c1ccco1)Nc1nnc(-c2ccccc2)o1	none
Cc1noc(C)c1COc1ccccc1C(=O)NCCc1ccccc1	none (no result: KCNQ1 block, KCNQ1 act, KCNK9 inh, hERG rescue)
COc1sc(SC)cc1/C=N/NC(=O)c1ccncc1	none
Cc1c(Cl)cccc1NC(=O)CSc1ncnc2c1cnn2CCO	none
CCCC(Oc1ccc(Br)cc1)c1nc2c3cc(OC)c(OC)cc3nc(=S)n2[nH]1 (stereo unspecified)	none | KCNK9 block conf inactive | Kir2-1 spec inactive | KCNK9 uninduced inactive
CCC(=O)Nc1cccc(C2=NN(c3ccccc3)C(c3ccc(OC)cc3)C2)c1 (stereo unspecified)	KCNK9 inh -13 | KCNK9 block conf 52% | Kir2-1 spec inactive | KCNK9 uninduced 40%
Cc1ccc2c(c1)N(C(=O)CCC(=O)Nc1ccccc1Cl)CC(C)O2 (stereo unspecified)	none | KCNK9 block conf inactive | Kir2-1 spec inactive | KCNK9 uninduced inactive
Clc1cccc(C2CCN(Cc3nc(COc4ccccc4)no3)C2)c1 (stereo unspecified)	none | KCNK9 block conf inactive | Kir2-1 spec inactive | KCNK9 uninduced inactive
CC(OC(=O)CCN1C(=O)C2CC=CCC2C1=O)C(=O)Nc1ccc(F)cc1 (stereo unspecified)	none (no result: KCNQ1 block, KCNQ1 act, KCNK9 inh, hERG rescue)
CCOc1ccc(Oc2ccc(C(F)(F)F)cc2NC(=O)C2=COCCO2)cc1	none (no result: KCNQ1 block, KCNQ1 act, KCNK9 inh, hERG rescue)
Cc1c(C)c(C)c(S(=O)(=O)NCCC(=O)N2CCN(Cc3ccc(C#N)cc3)CC2)c(C)c1C	none (no result: KCNQ1 block, KCNQ1 act, KCNK9 inh, hERG rescue)
COC(=O)c1ccccc1N/C=C/C(=O)c1ccc(Br)cc1	KCNK9 inh -12 | KCNK9 block conf 43% | Kir2-1 spec inactive | KCNK9 uninduced 38%
O=C(Cc1ccc([N+](=O)[O-])cc1)Nc1nccs1	KCNK9 inh -20 | KCNK9 block conf inactive | Kir2-1 spec inactive | KCNK9 uninduced inactive
O=C(N/N=C/c1ccccc1)c1[nH]c2ccc(Br)cc2c1-c1ccccc1	none
CCOC(=O)c1c(NS(=O)(=O)c2ccc(Br)cc2)sc2c1CCC2	KCNQ1 act 56, hERG rescue 62 | KCNK9 block conf inactive | Kir2-1 spec inactive | KCNK9 uninduced inactive
CC(C)(C)NC(=O)C(=O)NNC(=O)c1ccccc1Br	none
CCOC(=O)/C=C1/SCC(=O)N1CC(=O)NC12CC3CC(CC(C3)C1)C2	none (no result: KCNQ1 block, KCNQ1 act, KCNK9 inh, hERG rescue)
